Experimental data reported in ChEMBL document CHEMBL2429732, “Aminopyrazole-Phenylalanine Based GPR142 Agonists: Discovery of Tool Compound and in Vivo Efficacy Studies” (ACS Med Chem Lett, 2013).
Activity calls are given as the source filed them. No cut-off for these calls is given here.

Experiments:
[1] = Fraction unbound in human plasma; assay type: ADME, cell-free
Mus musculus [2] = assay: Antidiabetic activity in mouse bearing human islets assessed as reduction of plasma glucose AUC at 10 mg/kg, sc administered 15 mins before glucose challenge measured up to 90 mins; set-up: scale not given: the % may be the effect or the level left; conditions: route subcutaneous
[3] = Volume of distribution at steady state in cynomolgus monkey at 0.5 mg/kg, iv; assay type: ADME, organism-based, Macaca fascicularis; set-up: dose 0.5 mg/kg, route intravenous; conditions: in vivo, read-out: Vdss
Mus musculus [4] = organism: Mus musculus; assay: Induction of insulin secretion in GPR142-deficient mouse islets at 3 to 10 uM by ELISA in presence of glucose; assay type: functional
In short: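 Islets isolated from wild-type and GPR142 knockout mice were incubated with test agent at 3.0 and 10.0 μM in the presence of 16.7 mM glucose, and insulin secretion was measured.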

[5] = Cmax in cynomolgus monkey at 10 mg/kg, po; assay type: ADME, organism-based, Macaca fascicularis; set-up: dose 10 mg/kg, route oral; conditions: in vivo
In short: (§1)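 Oral dosing used the ethyl ester prodrug. All pharmacokinetic calculations were based on the parent free acid in plasma.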

[6] = Tmax in cynomolgus monkey at 10 mg/kg, po; assay type: ADME, organism-based, Macaca fascicularis; set-up: dose 10 mg/kg, route oral; conditions: in vivo; in short: as §1
[7] = Agonist activity at cynomolgus monkey GPR142; set-up: species or system Macaca fascicularis
In short: (§2)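 HEK293 cells, plated at 25 000/well, were transiently transfected with 100 ng receptor plasmid per well. They were labelled overnight with 1.0 μCi/mL tritiated inositol in inositol-free DMEM/10% dialyzed FCS. Cells were then exposed to graded compound levels in HBSS/0.01% BSA with 10 mM LiCl for 1 h at 37 °C. Cells were lysed in cold 20 mM formic acid (5 h, 4 °C), and IP was captured on yttrium silicate SPA beads and read by scintillation counting. EC50 is the mean of three runs.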

[8] = target: T1, Probable G-protein coupled receptor 142 (Mus musculus) (UniProt Q7TQN9); assay: Ex vivo agonist activity at GPR142 in wild type mouse islets assessed as stimulation of insulin secretion at 3 to 10 uM by ELISA in presence of glucose
T1 sequence (whole entry): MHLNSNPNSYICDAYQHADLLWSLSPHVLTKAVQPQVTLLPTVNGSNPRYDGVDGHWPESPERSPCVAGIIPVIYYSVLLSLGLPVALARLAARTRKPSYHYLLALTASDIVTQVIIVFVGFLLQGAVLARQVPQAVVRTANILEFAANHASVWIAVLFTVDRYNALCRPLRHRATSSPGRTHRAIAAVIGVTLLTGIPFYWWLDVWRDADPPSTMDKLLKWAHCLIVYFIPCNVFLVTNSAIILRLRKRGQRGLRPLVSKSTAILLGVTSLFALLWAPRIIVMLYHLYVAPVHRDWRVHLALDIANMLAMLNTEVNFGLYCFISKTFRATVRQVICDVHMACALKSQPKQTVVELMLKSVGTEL
In short: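 Islets from wild-type and GPR142 knockout mice incubated with compound at 3.0 and 10.0 μM in presence of 16.7 mM glucose; insulin secretion measured.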

[9] = Half life in cynomolgus monkey at 0.5 mg/kg, iv; assay type: ADME, organism-based, Macaca fascicularis; set-up: dose 0.5 mg/kg, route intravenous; conditions: in vivo
[10] = Volume of distribution at steady state in rat at 0.5 mg/kg, iv; assay type: ADME, organism-based; set-up: dose 0.5 mg/kg, route intravenous; conditions: in vivo, read-out: Vdss
[11] = Fraction unbound in cynomolgus monkey plasma; assay type: ADME, cell-free, Macaca fascicularis
[12] = target: Voltage-gated inwardly rectifying potassium channel KCNH2 (Homo sapiens, UniProt Q12809); assay: Inhibition of human ERG by patch clamp assay
Chain of Voltage-gated inwardly rectifying potassium channel KCNH2 (Q12809 whole entry): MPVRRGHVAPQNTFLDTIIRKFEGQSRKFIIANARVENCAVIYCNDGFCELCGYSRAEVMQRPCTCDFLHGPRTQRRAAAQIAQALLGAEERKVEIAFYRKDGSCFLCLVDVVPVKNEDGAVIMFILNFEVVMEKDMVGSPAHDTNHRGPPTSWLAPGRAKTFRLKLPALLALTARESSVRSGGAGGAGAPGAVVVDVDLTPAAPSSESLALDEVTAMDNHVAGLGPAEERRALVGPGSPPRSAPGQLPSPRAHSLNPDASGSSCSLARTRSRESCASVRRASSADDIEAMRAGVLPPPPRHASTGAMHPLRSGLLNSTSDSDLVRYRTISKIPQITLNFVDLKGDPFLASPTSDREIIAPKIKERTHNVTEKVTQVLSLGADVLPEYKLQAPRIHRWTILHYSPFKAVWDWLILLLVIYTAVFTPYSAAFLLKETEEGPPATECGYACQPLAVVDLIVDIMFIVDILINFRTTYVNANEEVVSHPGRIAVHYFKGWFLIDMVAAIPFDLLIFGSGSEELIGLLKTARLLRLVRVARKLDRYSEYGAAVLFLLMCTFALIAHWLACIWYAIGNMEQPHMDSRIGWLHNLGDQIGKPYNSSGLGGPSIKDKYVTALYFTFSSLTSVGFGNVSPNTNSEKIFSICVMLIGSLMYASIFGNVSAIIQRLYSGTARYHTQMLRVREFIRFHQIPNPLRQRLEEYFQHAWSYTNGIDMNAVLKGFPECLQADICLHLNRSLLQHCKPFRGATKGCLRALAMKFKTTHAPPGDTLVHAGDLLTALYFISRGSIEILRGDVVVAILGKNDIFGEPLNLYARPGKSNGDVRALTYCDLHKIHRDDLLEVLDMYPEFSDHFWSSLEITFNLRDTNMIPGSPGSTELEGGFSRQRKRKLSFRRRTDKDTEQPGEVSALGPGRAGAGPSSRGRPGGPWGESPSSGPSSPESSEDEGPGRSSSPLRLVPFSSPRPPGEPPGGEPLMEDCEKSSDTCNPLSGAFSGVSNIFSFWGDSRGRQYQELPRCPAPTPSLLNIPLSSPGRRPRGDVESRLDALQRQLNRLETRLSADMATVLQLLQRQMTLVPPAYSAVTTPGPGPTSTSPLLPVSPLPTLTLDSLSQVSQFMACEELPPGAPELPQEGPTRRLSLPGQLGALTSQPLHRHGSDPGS

[13] = target: T2, Nuclear receptor subfamily 1 group I member 2 (Homo sapiens, UniProt O75469); assay: Induction of human PXR activity
T2 sequence (O75469 whole entry): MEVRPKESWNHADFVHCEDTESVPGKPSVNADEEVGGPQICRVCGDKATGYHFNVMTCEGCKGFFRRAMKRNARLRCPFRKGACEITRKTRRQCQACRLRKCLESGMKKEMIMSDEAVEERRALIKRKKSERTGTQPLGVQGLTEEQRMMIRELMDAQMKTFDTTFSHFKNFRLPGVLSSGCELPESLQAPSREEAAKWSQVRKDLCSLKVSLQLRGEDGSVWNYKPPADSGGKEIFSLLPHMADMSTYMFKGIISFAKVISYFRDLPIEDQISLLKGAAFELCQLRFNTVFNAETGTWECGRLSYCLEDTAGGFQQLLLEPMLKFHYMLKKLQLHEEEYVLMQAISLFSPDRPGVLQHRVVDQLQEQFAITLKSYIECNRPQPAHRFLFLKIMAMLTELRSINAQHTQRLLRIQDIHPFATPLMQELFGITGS

[14] = Permeability across human Caco2 cells; assay type: ADME, cell-based; conditions: Caco-2, read-out: permeability
[15] = target: T3, Probable G-protein coupled receptor 142 (Mus musculus, UniProt Q7TQN9); assay: Agonist activity at mouse GPR142; in short: as §2
T3 sequence (Q7TQN9 whole entry): T1 sequence (whole entry)

[16] = Half life in rat at 0.5 mg/kg, iv; assay type: ADME, organism-based; set-up: dose 0.5 mg/kg, route intravenous; conditions: in vivo
[17] = target: T1, Probable G-protein coupled receptor 142 (Mus musculus); assay: Agonist activity at mouse GPR142 relative to tryptophan
In short: (§3)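 Inositol phosphate accumulation in HEK293 cells transfected with mouse or cynomolgus monkey receptor plasmid, tritiated inositol labelling, compounds in HBSS/0.01% BSA plus 10 mM LiCl, 37 °C for 1 h, SPA scintillation read-out; maximal efficacy expressed relative to tryptophan response.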

[18] = Oral bioavailability in rat at 2 mg/kg; assay type: ADME, organism-based; conditions: in vivo; in short: as §1
[19] = Cmax in rat at 2 mg/kg, sc; assay type: ADME, organism-based; set-up: dose 2 mg/kg, route subcutaneous; conditions: in vivo
[20] = Tmax in rat at 2 mg/kg, po; assay type: ADME, organism-based; set-up: dose 2 mg/kg, route oral; conditions: in vivo; in short: as §1
[21] = Tmax in rat at 2 mg/kg, sc; assay type: ADME, organism-based; set-up: dose 2 mg/kg, route subcutaneous; conditions: in vivo
[22] = Bioavailability in rat at 2 mg/kg, sc; assay type: ADME, organism-based; conditions: in vivo
Mus musculus [23] = assay: Antidiabetic activity in wild type mouse assessed as reduction of plasma glucose AUC at 10 mg/kg, sc administered 15 mins before glucose challenge measured up to 90 mins; set-up: scale not given: the % may be the effect or the level left; conditions: route subcutaneous
[24] = Oral bioavailability in cynomolgus monkey at 10 mg/kg; assay type: ADME, organism-based, Macaca fascicularis; conditions: in vivo; in short: as §1
Cytochrome P450 2D6 = Cytochrome P450 2D6 (Homo sapiens, UniProt P10635); assay: Inhibition of CYP2D6 (unknown origin); assay type: ADME
Chain of Cytochrome P450 2D6 (P10635 whole entry): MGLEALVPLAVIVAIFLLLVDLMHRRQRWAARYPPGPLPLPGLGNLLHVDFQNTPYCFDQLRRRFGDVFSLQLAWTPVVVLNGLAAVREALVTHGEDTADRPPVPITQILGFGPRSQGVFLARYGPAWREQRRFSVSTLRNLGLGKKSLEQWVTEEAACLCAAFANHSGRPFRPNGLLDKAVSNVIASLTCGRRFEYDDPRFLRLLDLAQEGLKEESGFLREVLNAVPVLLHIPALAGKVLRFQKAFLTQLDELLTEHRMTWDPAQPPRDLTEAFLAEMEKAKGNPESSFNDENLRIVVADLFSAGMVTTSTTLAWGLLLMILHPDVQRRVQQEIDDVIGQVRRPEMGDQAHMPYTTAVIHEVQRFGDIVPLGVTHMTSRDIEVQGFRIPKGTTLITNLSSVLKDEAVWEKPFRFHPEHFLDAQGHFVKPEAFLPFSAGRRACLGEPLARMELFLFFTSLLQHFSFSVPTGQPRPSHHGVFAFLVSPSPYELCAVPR

[25] = Cmax in rat at 2 mg/kg, po; assay type: ADME, organism-based; set-up: dose 2 mg/kg, route oral; conditions: in vivo; in short: as §1
[26] = Metabolic stability in rat liver microsomes assessed as compound remaining at 1 uM after 30 mins; assay type: ADME, Microsome; conditions: read-out: Stability
[27] = Metabolic stability in human liver microsomes assessed as compound remaining at 1 uM after 30 mins; assay type: ADME, Microsome; conditions: read-out: Stability
In short: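 Compound at 1.0 μM was incubated for 30 min in human liver microsomes; percentage of intact compound remaining was determined.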

Macaca fascicularis = organism: Macaca fascicularis; assay: Agonist activity at cynomolgus monkey GPR142 relative to tryptophan; in short: as §3
[28] = Fraction unbound in rat plasma; assay type: ADME, cell-free
[29] = Clearance in rat at 0.5 mg/kg, iv; assay type: ADME, organism-based; set-up: dose 0.5 mg/kg, route intravenous; conditions: in vivo
[30] = Tmax in cynomolgus monkey at 2 mg/kg, sc; assay type: ADME, organism-based, Macaca fascicularis; set-up: dose 2 mg/kg, route subcutaneous; conditions: in vivo
[31] = Cmax in cynomolgus monkey at 2 mg/kg, sc; assay type: ADME, organism-based, Macaca fascicularis; set-up: dose 2 mg/kg, route subcutaneous; conditions: in vivo
[32] = target: T4, Probable G-protein coupled receptor 142 (Homo sapiens, UniProt Q7Z601); assay: Agonist activity at human GPR142 expressed in HEK293 cells assessed as inositol phosphate accumulation using [3H]-inositol after 1 hr by scintillation counting; assay type: functional, cell-based
T4 sequence (Q7Z601 whole entry): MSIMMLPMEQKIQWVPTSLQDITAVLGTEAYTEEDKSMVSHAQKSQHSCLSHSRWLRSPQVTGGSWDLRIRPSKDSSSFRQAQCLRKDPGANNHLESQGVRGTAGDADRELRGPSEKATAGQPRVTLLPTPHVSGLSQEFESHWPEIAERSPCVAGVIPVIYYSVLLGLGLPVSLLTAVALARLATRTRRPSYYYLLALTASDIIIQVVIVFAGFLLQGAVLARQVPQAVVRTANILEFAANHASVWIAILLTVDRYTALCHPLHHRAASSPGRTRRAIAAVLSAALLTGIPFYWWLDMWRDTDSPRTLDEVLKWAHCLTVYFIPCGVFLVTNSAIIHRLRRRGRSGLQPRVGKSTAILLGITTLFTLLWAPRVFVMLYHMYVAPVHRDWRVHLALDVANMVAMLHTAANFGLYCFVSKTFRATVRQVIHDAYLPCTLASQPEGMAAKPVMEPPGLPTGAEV

[33] = Bioavailability in cynomolgus monkey at 2 mg/kg, sc; assay type: ADME, organism-based, Macaca fascicularis; conditions: in vivo
[34] = Clearance in cynomolgus monkey at 0.5 mg/kg, iv; assay type: ADME, organism-based, Macaca fascicularis; set-up: dose 0.5 mg/kg, route intravenous; conditions: in vivo
Cytochrome P450 3A4 = Cytochrome P450 3A4 (Homo sapiens, UniProt P08684); assay: Inhibition of CYP3A4 (unknown origin); assay type: ADME
Chain of Cytochrome P450 3A4 (P08684 whole entry): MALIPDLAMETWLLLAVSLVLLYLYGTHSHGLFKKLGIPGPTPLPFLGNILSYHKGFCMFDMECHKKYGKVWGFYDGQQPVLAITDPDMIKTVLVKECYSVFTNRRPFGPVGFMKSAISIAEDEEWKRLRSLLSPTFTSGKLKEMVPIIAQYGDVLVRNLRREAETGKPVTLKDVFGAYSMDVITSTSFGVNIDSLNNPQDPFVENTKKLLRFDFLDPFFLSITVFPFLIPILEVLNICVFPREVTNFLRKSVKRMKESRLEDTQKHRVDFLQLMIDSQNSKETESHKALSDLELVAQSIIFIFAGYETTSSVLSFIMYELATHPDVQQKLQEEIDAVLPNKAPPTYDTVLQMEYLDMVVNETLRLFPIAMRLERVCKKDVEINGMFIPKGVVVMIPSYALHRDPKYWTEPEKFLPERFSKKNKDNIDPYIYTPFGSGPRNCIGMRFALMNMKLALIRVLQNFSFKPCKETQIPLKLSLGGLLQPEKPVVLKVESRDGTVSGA

Q: Which fraction unbound [1] does the source give for `Cn1nc(-c2ccncc2)cc1NC(=O)[C@H](Cc1ccccc1)NCC(=O)O` here?
A: The fraction unbound was 0.16.

Q: And the Activity (Mus musculus [2])?
A: Its Activity is -28%.

Q: And the Vd [3]?
A: Its Vd is 0.33 L/kg.

Q: And the Activity (Mus musculus [4])?
A: Its Activity is “inactive”.

Q: And the Cmax [5]?
A: The Cmax was 0.4 µM.

Q: And the Tmax [6]?
A: Its Tmax is 4 h.

Q: And the EC50 [7]?
A: Its EC50 is 79 nM.

Q: And the Activity [8]?
A: Its Activity is “Active”.

Q: What about the half-life [9] of the same molecule?
A: Its half-life is 2.3 h.

Q: And the Vd [10]?
A: The Vd was 0.29 L/kg.

Q: What about the fraction unbound [11] of the same molecule?
A: The fraction unbound was 0.1.

Q: What about the IC50 [12] of the same molecule?
A: Its IC50 is over 30000 nM.

Q: And the Activity [13]?
A: The Activity was “Not Active”.

Q: And the Papp [14]?
A: The Papp was 0.9 ×10⁻⁶ cm/s.

Q: And the EC50 [15]?
A: The EC50 was 31 nM.

Q: What about the half-life [16] of the same molecule?
A: The half-life was 4.1 h.

Q: And the Emax [17]?
A: The Emax was 73%.

Q: And the bioavailability [18]?
A: Its bioavailability is 3%.

Q: What about the Cmax [19] of the same molecule?
A: The Cmax was 7.5 µM.

Q: And the Tmax [20]?
A: Its Tmax is 0.83 h.

Q: What about the Tmax [21] of the same molecule?
A: The Tmax was 0.38 h.

Q: What about the bioavailability [22] of the same molecule?
A: The bioavailability was 81%.

Q: And the Activity (Mus musculus [23])?
A: The Activity was -25%.

Q: What about the bioavailability [24] of the same molecule?
A: Its bioavailability is 6%.

Q: What about the IC50 (Cytochrome P450 2D6) of the same molecule?
A: The IC50 was over 30000 nM.

Q: And the Cmax [25]?
A: Its Cmax is 0.17 µM.

Q: What about the remaining at 0.5 h, 1 µM [26] of the same molecule?
A: Its remaining at 0.5 h, 1 µM is over 90%.

Q: What about the remaining at 0.5 h, 1 µM [27] of the same molecule?
A: Its remaining at 0.5 h, 1 µM is over 90%.

Q: And the Emax (Macaca fascicularis)?
A: The Emax was 79%.

Q: What about the fraction unbound [28] of the same molecule?
A: The fraction unbound was 0.01.

Q: What about the clearance [29] of the same molecule?
A: The clearance was 2.5 mL/min/kg.

Q: What about the Tmax [30] of the same molecule?
A: Its Tmax is 0.5 h.

Q: What about the Cmax [31] of the same molecule?
A: Its Cmax is 6.3 µM.

Q: And the EC50 [32]?
A: The EC50 was 52 nM.

Q: And the bioavailability [33]?
A: Its bioavailability is 100%.

Q: What about the clearance [34] of the same molecule?
A: The clearance was 7.33 mL/min/kg.

Q: What about the IC50 (Cytochrome P450 3A4) of the same molecule?
A: The IC50 was over 30000 nM.
